Results as given in ChEMBL document CHEMBL1212800, “Influence of alpha-1 glycoprotein acid concentrations and variants on atazanavir pharmacokinetics in HIV-infected patients included in the ANRS 107 trial” (Antimicrob Agents Chemother, 2010).

Columns and labels:
[1] = Half life in patient with => 40 IU/liter ALAT level by one-compartment model; assay type: ADME, organism-based; conditions: human, in vivo
How it was run: (§1)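 HIV-infected patients (ANRS 107) on atazanavir plus ritonavir plus tenofovir plus optimized background. Week-6 predose plasma trough samples; 10-patient substudy also sampled at 1, 2, 3, 5, 8 and 24 h postdose. Plasma held at −20°C, assayed by LC-MS/MS (LOQ 1 ng/ml). Population analysis used a one-compartment model with first-order absorption and elimination, exponential interindividual variability and proportional residual error.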

[2] = Half life in patient with => 40 IU/liter ALAT level by covariate model; assay type: ADME, organism-based; conditions: human, in vivo; how it was run: as §1
[3] = AUC in patient with => 40 IU/liter ALAT level by covariate model; assay type: ADME, organism-based; conditions: human, in vivo; how it was run: as §1
[4] = Apparent oral clearance in human by one-compartment model; assay type: ADME, organism-based; conditions: in vivo; how it was run: as §1
[5] = AUC in patient with elevated alpha-1- glycoprotein acid level by one-compartment model; assay type: ADME, organism-based; conditions: human, in vivo; how it was run: as §1
[6] = AUC in patient with elevated alpha-1- glycoprotein acid level by covariate model; assay type: ADME, organism-based; conditions: human, in vivo; how it was run: as §1
[7] = Half life in patient with elevated alpha-1- glycoprotein acid level by one-compartment model; assay type: ADME, organism-based; conditions: human, in vivo; how it was run: as §1
[8] = Apparent volume of distribution with respect to the bioavailability in human by one-comparment model; assay type: ADME, organism-based; conditions: in vivo, read-out: Vc/F; how it was run: as §1
[9] = Half life in patient with elevated alpha-1- glycoprotein acid level by covariate model; assay type: ADME, organism-based; conditions: human, in vivo; how it was run: as §1
[10] = AUC in patient with => 40 IU/liter ALAT level by one-compartment model; assay type: ADME, organism-based; conditions: human, in vivo; how it was run: as §1
[11] = biological target: Albumin (Homo sapiens, UniProt P02768); assay: Binding affinity to human serum albumin; assay type: ADME; conditions: isolated protein
How it was run: (§2)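 In vitro binding: alpha-1 glycoprotein acid or serum albumin solutions in pH 7.4 phosphate-buffered saline with added atazanavir. Bound and unbound drug separated by ultrafiltration of 500-µl samples (30,000 Da cutoff membrane), 2 h at 30°C. Ultrafiltrate drug measured by HPLC-UV at 220 nm (C18 column, liquid-liquid extraction, internal standard). Unbound fraction taken as unbound/total concentration. Binding profiled as bound versus unbound concentration.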

[12] = Binding affinity to human alpha-1-glycoprotein acid; assay type: ADME; how it was run: as §2
[13] = species: Homo sapiens; assay: Absorption rate constant in human by covariate model; assay type: ADME, organism-based; conditions: in vivo; how it was run: as §1
[14] = Apparent oral clearance in human by covariate model; assay type: ADME, organism-based; conditions: in vivo; how it was run: as §1
[15] = Apparent volume of distribution with respect to the bioavailability in human by covariate model; assay type: ADME, organism-based; conditions: in vivo, read-out: Vc/F; how it was run: as §1
[16] = species: Homo sapiens; assay: Absorption rate constant in human by one-compartment model; assay type: ADME, organism-based; conditions: in vivo; how it was run: as §1

Sequence of Albumin (P02768 whole entry): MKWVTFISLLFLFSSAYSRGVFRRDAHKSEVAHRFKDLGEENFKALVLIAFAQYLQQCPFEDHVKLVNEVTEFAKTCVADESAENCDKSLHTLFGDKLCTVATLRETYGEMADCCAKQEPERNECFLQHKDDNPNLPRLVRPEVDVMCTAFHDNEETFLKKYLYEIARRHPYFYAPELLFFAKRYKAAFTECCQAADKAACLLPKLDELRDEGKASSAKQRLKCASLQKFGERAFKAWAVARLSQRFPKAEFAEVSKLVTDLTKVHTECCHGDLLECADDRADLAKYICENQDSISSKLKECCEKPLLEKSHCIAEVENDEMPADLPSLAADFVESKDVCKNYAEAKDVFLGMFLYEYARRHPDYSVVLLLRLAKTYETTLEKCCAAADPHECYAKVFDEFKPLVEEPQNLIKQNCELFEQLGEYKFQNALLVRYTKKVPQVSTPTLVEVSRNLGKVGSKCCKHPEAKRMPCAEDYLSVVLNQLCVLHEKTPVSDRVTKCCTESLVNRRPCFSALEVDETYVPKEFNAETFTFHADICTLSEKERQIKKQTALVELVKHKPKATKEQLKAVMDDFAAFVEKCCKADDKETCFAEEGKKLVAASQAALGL

COC(=O)N[C@H](C(=O)N[C@@H](Cc1ccccc1)[C@@H](O)CN(Cc1ccc(-c2ccccn2)cc1)NC(=O)[C@@H](NC(=O)OC)C(C)(C)C)C(C)(C)C [ATAZANAVIR]
half-life [1]: 7.8 h | half-life [2]: 7.8 h | AUC [3]: 47400 ng·h/mL | CL/F [4]: 130 mL/min | AUC [5]: 49600 ng·h/mL | AUC [6]: 49600 ng·h/mL | half-life [7]: 9 h | Vd/F [8]: 78.2 L | half-life [9]: 9 h | AUC [10]: 47400 ng·h/mL | Activity [11]: 21.3% | Activity [12]: 31.1% | ka [13]: 0.73 h⁻¹ | CL/F [14]: 222 mL/min | Vd/F [15]: 79.7 L | ka [16]: 0.75 h⁻¹
